Data published in ChEMBL document CHEMBL1671809, “Discovery of phosphoric acid mono-{2-[(E/Z)-4-(3,3-dimethyl-butyrylamino)-3,5-difluoro-benzoylimino]-thiazol-3-ylmethyl} ester (Lu AA47070): a phosphonooxymethylene prodrug of a potent and selective hA(2A) receptor antagonist” (J Med Chem, 2011).
Values after ≈ are worked out from the molar mass of the structure shown. One block for each compound: values may come before it.

Key:
[1] = target: T1, Adenosine receptor A2a (Homo sapiens, UniProt P29274); test: Displacement of [3H]-ZM241385 from human adenosine A2A receptor expressed in high five cells after 30 mins by scintillation counting
T1 sequence (P29274 whole entry): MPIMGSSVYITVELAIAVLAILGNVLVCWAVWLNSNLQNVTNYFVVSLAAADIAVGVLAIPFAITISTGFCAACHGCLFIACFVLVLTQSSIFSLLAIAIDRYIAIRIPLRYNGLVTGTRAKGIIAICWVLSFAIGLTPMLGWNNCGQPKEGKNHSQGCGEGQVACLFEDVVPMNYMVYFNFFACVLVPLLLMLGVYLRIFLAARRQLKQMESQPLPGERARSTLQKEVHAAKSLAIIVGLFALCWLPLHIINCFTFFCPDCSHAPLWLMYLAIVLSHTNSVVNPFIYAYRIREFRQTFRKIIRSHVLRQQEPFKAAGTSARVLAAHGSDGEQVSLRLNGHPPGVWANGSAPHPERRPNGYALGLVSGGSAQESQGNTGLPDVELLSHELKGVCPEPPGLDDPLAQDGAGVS

[2] = target: T2, Adenosine receptor A1 (Homo sapiens) (UniProt P30542); test: Displacement of [3H]-DPCPX from human adenosine A1 receptor expressed in CHO cells at 10 uM after 30 mins by scintillation counting; assay type: cell-based
T2 sequence (whole entry): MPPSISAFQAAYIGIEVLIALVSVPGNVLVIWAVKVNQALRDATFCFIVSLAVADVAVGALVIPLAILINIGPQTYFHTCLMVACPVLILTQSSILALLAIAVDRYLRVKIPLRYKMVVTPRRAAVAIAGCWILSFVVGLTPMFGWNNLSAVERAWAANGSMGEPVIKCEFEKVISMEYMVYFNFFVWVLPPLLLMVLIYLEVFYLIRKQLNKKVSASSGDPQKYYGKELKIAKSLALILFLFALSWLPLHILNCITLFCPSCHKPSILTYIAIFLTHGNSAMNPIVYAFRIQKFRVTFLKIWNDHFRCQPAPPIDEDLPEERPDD

[3] = system: Rattus norvegicus; test: Tmax in Sprague-Dawley rat assessed as 4-(3,3-Dimethyl-butyrylamino)-3,5-difluoro-N-thiazol-2-yl-benzamide level at 1.5 mg/kg, po; assay type: ADME, organism-based; parameters: dose 1.5 mg/kg, route oral; conditions: in vivo
Procedure, shortened: (§1)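 Prodrugs dosed po in aqueous 10% hydroxypropyl β-cyclodextrin (2 mL/kg) to rats; doses expressed as parent-drug equivalents; n = 3. Six tail-vein blood samples (~100 μL) taken between 5 and 420 min. Parent drug in plasma measured by HTLC-MS/MS. Profiles fitted with a one-compartment model; AUC extrapolated to infinity.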

[4] = system: Rattus norvegicus; test: Cmax in Sprague-Dawley rat assessed as 4-(3,3-Dimethyl-butyrylamino)-3,5-difluoro-N-thiazol-2-yl-benzamide level at 1.5 mg/kg, po; assay type: ADME, organism-based; parameters: dose 1.5 mg/kg, route oral; conditions: in vivo; procedure, shortened: as §1
[5] = Chemical stability of the compound assessed as half life; assay type: physicochemical
Procedure, shortened: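 Prodrug was dissolved in water, filtered, and diluted to approximately 0.05 mg/mL in buffers of different pH. Sealed vials were stored at 50 C to accelerate hydrolysis. Samples were diluted 1:1 with acetonitrile and analysed by HPLC for prodrug and hydrolysis products.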

[6] = system: Rattus norvegicus; test: Tmax in Sprague-Dawley rat assessed as 4-(3,3-Dimethyl-butyrylamino)-3,5-difluoro-N-thiazol-2-yl-benzamide level at 15 mg/kg, po; assay type: ADME, organism-based; parameters: dose 15 mg/kg, route oral; conditions: in vivo; procedure, shortened: as §1
[7] = system: Rattus norvegicus; test: Oral bioavailability in Sprague-Dawley rat assessed as 4-(3,3-Dimethyl-butyrylamino)-3,5-difluoro-N-thiazol-2-yl-benzamide level at 1.5 mg/kg; assay type: ADME, organism-based; conditions: in vivo; procedure, shortened: as §1
[8] = system: Rattus norvegicus; test: AUC in Sprague-Dawley rat assessed as 4-(3,3-Dimethyl-butyrylamino)-3,5-difluoro-N-thiazol-2-yl-benzamide level at 15 mg/kg, po; assay type: ADME, organism-based, Plasma; parameters: dose 15 mg/kg, route oral; conditions: in vivo; procedure, shortened: as §1
[9] = Aqueous solubility of the compound at pH 6.9; assay type: physicochemical; conditions: buffer
[10] = system: Rattus norvegicus; test: Cmax in Sprague-Dawley rat assessed as 4-(3,3-Dimethyl-butyrylamino)-3,5-difluoro-N-thiazol-2-yl-benzamide level at 15 mg/kg, po; assay type: ADME, organism-based; parameters: dose 15 mg/kg, route oral; conditions: in vivo; procedure, shortened: as §1
[11] = system: Rattus norvegicus; test: Oral bioavailability in Sprague-Dawley rat assessed as 4-(3,3-Dimethyl-butyrylamino)-3,5-difluoro-N-thiazol-2-yl-benzamide level at 15 mg/kg; assay type: ADME, organism-based; conditions: in vivo; procedure, shortened: as §1
[12] = target: T3, Adenosine receptor A1 (Homo sapiens, UniProt P30542); test: Displacement of [3H]-DPCPX from human adenosine A1 receptor expressed in CHO cells after 30 mins by scintillation counting; assay type: cell-based
T3 sequence (P30542 whole entry): T2 sequence (whole entry)
Procedure, shortened: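 CHO-hA1 membranes at 10.8 μg protein/well, pretreated with adenosine deaminase (2 U/mL, 30 min, 37 C), were incubated with 1 nM [3H]-DPCPX in 50 mM Tris/HCl pH 7.4 for 30 min at 25 C across 10 compound concentrations. Filtration on PEI-soaked GF/B, scintillation counting. Nonspecific binding by CGS15943. Ki by Cheng-Prusoff. Means of ≥2 determinations.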

[13] = organism: Homo sapiens; test: Selectivity ratio of Ki for human adenosine A1 receptor to Ki for human adenosine A2A receptor
[14] = target: Cytochrome P450 2D6 (Homo sapiens, UniProt P10635); test: Inhibition of recombinant CYP2D6 after 45 mins; assay type: ADME
Cytochrome P450 2D6, sequence (P10635 whole entry): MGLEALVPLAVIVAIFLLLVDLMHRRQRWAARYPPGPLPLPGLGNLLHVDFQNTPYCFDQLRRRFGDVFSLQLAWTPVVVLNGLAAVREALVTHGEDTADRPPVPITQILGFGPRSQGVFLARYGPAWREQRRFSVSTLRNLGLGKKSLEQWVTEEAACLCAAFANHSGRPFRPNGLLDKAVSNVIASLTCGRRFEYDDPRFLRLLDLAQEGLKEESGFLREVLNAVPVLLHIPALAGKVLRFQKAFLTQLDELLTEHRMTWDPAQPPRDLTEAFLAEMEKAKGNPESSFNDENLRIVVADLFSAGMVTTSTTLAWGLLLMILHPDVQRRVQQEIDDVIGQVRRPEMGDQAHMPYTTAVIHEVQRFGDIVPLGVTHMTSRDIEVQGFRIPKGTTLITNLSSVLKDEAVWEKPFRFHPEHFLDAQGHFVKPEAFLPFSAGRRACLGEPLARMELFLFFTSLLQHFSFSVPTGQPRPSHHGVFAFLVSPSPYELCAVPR
Procedure, shortened: (§2)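 Recombinant CYP supersomes incubated in phosphate buffer with eight compound concentrations (40-0.02 μM) and fluorogenic substrates. CYP1A2: 7-ethoxy-3-cyanocoumarin 10 μM, 28 min. CYP2C19: same substrate 50 μM, 45 min. CYP2D6: AMMC 3 μM, 45 min. CYP3A4: resorufin benzyl ether 100 μM, 30 min. Fluorescent metabolite read; IC50 relative to uninhibited controls.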

[15] = target: Cytochrome P450 2C19 (Homo sapiens, UniProt P33261); test: Inhibition of recombinant CYP2C19 after 45 mins; assay type: ADME; procedure, shortened: as §2
Cytochrome P450 2C19, sequence (P33261 whole entry): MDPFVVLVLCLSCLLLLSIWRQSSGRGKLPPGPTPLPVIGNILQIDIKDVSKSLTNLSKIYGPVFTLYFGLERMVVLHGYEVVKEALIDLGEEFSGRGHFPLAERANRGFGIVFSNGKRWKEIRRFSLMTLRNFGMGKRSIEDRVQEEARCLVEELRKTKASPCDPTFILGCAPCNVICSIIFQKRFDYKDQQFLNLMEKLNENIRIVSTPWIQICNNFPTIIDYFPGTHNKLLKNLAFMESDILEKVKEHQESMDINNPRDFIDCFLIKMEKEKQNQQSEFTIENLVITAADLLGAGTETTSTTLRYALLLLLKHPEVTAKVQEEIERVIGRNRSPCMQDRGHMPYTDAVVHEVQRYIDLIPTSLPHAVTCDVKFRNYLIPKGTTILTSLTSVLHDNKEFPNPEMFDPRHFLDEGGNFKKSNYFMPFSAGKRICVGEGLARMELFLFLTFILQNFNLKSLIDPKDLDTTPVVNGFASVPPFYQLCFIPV

[16] = system: Caco-2; test: Efflux ratio of permeability from basolateral to apical over apical to basolateral side in human Caco2 cells after 21 to 28 days by LC-MS/MS analysis
[17] = target: T4, Cytochrome P450 1A2 (Homo sapiens, UniProt P05177); test: Inhibition of recombinant CYP1A2 after 28 mins; assay type: ADME; procedure, shortened: as §2
T4 sequence (P05177 whole entry): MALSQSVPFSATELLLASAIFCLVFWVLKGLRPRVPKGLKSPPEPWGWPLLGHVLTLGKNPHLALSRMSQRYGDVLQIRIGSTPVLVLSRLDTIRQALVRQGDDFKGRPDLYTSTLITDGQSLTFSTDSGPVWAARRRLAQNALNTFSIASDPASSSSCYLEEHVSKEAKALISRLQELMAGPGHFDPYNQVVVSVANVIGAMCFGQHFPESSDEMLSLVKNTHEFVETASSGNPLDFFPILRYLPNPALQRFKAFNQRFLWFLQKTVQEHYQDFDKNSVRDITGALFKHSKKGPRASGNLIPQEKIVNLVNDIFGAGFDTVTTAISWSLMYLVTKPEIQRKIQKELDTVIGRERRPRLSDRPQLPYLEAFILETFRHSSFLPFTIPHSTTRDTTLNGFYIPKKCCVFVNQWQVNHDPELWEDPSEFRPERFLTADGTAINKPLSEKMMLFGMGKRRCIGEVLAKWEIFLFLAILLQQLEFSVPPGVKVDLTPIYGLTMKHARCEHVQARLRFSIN

[18] = target: Cytochrome P450 3A4 (Homo sapiens, UniProt P08684); test: Inhibition of recombinant CYP3A4 after 30 mins; assay type: ADME
Cytochrome P450 3A4, sequence (P08684 whole entry): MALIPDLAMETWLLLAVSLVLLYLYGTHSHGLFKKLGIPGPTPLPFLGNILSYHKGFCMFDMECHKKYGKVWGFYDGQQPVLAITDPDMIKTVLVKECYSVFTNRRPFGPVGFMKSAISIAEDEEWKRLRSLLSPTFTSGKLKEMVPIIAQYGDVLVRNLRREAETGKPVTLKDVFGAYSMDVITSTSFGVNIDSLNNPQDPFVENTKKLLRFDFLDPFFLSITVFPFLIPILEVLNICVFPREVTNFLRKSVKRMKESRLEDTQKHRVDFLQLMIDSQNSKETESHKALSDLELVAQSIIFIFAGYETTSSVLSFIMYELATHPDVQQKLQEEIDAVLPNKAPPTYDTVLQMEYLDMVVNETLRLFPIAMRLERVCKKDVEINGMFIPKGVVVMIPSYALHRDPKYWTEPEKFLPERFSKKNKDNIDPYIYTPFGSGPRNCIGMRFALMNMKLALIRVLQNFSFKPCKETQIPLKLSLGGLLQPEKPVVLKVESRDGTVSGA
Procedure, shortened: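 Recombinant CYP supersomes incubated in phosphate buffer with eight compound concentrations (40-0.02 μM) and fluorogenic substrates. CYP3A4: resorufin benzyl ether 100 μM, 30 min. Fluorescent metabolite read; IC50 relative to uninhibited controls.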

[19] = target: Cytochrome P450 2C9 (Homo sapiens, UniProt P11712); test: Inhibition of recombinant CYP2C9 after 45 mins; assay type: ADME
Cytochrome P450 2C9, sequence (P11712 whole entry): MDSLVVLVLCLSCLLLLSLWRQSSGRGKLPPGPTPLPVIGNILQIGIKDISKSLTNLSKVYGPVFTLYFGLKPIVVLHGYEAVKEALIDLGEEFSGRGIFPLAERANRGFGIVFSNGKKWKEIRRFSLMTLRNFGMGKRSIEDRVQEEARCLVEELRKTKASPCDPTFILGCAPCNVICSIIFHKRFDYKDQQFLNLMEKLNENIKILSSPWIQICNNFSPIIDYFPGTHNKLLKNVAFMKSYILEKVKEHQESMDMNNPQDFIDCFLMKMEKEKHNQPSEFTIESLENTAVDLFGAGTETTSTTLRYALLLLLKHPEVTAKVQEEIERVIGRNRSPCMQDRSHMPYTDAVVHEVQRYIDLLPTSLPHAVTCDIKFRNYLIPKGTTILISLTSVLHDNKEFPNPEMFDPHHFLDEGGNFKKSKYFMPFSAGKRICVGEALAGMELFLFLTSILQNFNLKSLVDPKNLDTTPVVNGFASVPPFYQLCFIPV

[20] = system: Liver microsomes; test: Intrinsic clearance in rat liver microsomes at 1 uM after 60 mins by LC-MS/MS analysis; assay type: ADME, Microsome; conditions: 1 h
Procedure, shortened: (§3)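 Compound at 1 μM with human or rat liver microsomes (0.5 mg protein/mL) plus NADPH at 37 C. Samples at 0, 5, 15, 30 and 60 min, quenched with acetonitrile, analysed by LC-MS/MS.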

[21] = system: Liver microsomes; test: Intrinsic clearance in human liver microsomes at 1 uM after 60 mins by LC-MS/MS analysis; assay type: ADME, Microsome; conditions: 1 h; procedure, shortened: as §3
[22] = target: T1, Adenosine receptor A2a; test: Displacement of [3H]-ZM241385 from human adenosine A2A receptor expressed in high five cells at 10 uM after 30 mins by scintillation counting
Procedure, shortened: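 hA2A membranes from baculovirus-infected High Five cells (harvested 72 h), pretreated with adenosine deaminase 2 U/mL for 30 min at 37 C. Membranes at 10.6 μg protein/well were incubated with 1 nM [3H]-ZM241385 in 50 mM Tris/HCl pH 7.4 for 30 min at 25 C. GF/B filtration, scintillation counting. Nonspecific binding by CGS15943. Percent displacement at 10 μM.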

[23] = system: Rattus norvegicus; test: Cmax in Sprague-Dawley rat assessed as 4-(3,3-Dimethyl-butyrylamino)-3,5-difluoro-N-thiazol-2-yl-benzamide level at 1.4 mg/kg, po; assay type: ADME, organism-based; parameters: dose 1.4 mg/kg, route oral; conditions: in vivo; procedure, shortened: as §1
[24] = system: Rattus norvegicus; test: Oral bioavailability in Sprague-Dawley rat assessed as 4-(3,3-Dimethyl-butyrylamino)-3,5-difluoro-N-thiazol-2-yl-benzamide level at 1.4 mg/kg; assay type: ADME, organism-based; conditions: in vivo; procedure, shortened: as §1
[25] = Aqueous solubility of the compound at pH 4; assay type: physicochemical; conditions: water
[26] = system: Rattus norvegicus; test: Tmax in Sprague-Dawley rat assessed as 4-(3,3-Dimethyl-butyrylamino)-3,5-difluoro-N-thiazol-2-yl-benzamide level at 1.4 mg/kg, po; assay type: ADME, organism-based; parameters: dose 1.4 mg/kg, route oral; conditions: in vivo; procedure, shortened: as §1

Ki [1]: 180 nM | inhibition [2]: 14%
Compound: CC(C)(C)CC(=O)Nc1ccc(C(=O)Nc2nccs2)c(Cl)c1

Tmax [3]: 30 min | Cmax [4]: 869 ng/mL | half-life [5]: > 96000 min | Tmax [6]: 24 min | F [7]: 55% | AUC [8]: 35000 ng·h/mL | solubility [9]: 8.6 mg/mL (≈ 18.6 mM) | Cmax [10]: 6413 ng/mL | F [11]: 66%
Compound: CC(C)(C)CC(=O)Nc1c(F)cc(C(=O)/N=c2\sccn2COP(=O)(O)O)cc1F

Ki [1]: 9.2 nM | Ki [12]: 650 nM | Ratio Ki [13]: 71
Compound: CC(C)(C)CC(=O)Nc1ccc(C(=O)Nc2nccs2)cc1F

Ki [1]: 200 nM | inhibition [2]: 36%
Compound: Cc1cc(NC(=O)CC(C)(C)C)ccc1C(=O)Nc1nccs1

IC50 [14]: > 40000 nM | Ki [1]: 350 nM | IC50 [15]: 36000 nM | Ratio [16]: 0.7 | inhibition [2]: 54% | IC50 [17]: > 40000 nM | IC50 [18]: > 40000 nM | IC50 [19]: > 40000 nM | CL [20]: 18 mL/min | CL [21]: 0.8 L/min
Compound: CCCC(=O)Nc1ccc(C(=O)Nc2nccs2)cc1

inhibition [22]: 0%
Compound: CC(C)(C)CNC(=O)c1ccc(NC(=O)c2nccs2)cc1

Ki [1]: 12 nM | Ki [12]: 220 nM | Ratio Ki [13]: 18
Compound: COc1c(C(=O)Nc2nccs2)ccc(NC(=O)CC(C)(C)C)c1F

Ki [1]: 17 nM | Ki [12]: 340 nM | Ratio Ki [13]: 20
Compound: COc1cc(C(=O)Nc2nccs2)ccc1NC(=O)CC(C)(C)C

Ki [1]: 32 nM | Ki [12]: 580 nM | Ratio Ki [13]: 18
Compound: Cc1cc(C(=O)Nc2nccs2)cc(Cl)c1NC(=O)CC(C)(C)C

Ki [1]: 120 nM | Ki [12]: 1100 nM
Compound: Cc1cnc(NC(=O)c2ccc(NC(=O)CC(C)(C)C)cc2)s1

Ki [1]: 22 nM | Ki [12]: 210 nM | Ratio Ki [13]: 10
Compound: CC(C)(C)CC(=O)Nc1ccc(C(=O)Nc2nccs2)cc1Cl

IC50 [14]: > 40000 nM | Ki [1]: 220 nM | IC50 [15]: 23000 nM | Ratio [16]: 0.8 | inhibition [2]: 47% | IC50 [17]: > 40000 nM | IC50 [18]: 1400 nM | IC50 [19]: > 40000 nM | CL [20]: 5 mL/min | CL [21]: 0.5 L/min
Compound: Cc1ccccc1C(=O)Nc1ccc(C(=O)Nc2nccs2)cc1

half-life [5]: 24 min | Cmax [23]: 381 ng/mL | F [24]: 31% | solubility [25]: 19.4 mg/mL (≈ 39.1 mM) | Tmax [26]: 54 min
Compound: CC[C@H](C)[C@H](N)C(=O)OCn1ccs/c1=N\C(=O)c1cc(F)c(NC(=O)CC(C)(C)C)c(F)c1
